Test results as given in ChEMBL document CHEMBL2021810, “Synthesis, anticancer activities, and cellular uptake studies of lipophilic derivatives of doxorubicin succinate” (J Med Chem, 2012).
pIC50: −log10 of the molar value. The source made the active and inactive calls. The rule behind the calls is not given here.

Experiments:
CCRF-CEM [1] = assay: Inhibition of cell proliferation of human CCRF-CEM cells at 1 uM after 96 to 120 hrs by CellTiter assay; type: functional
HT-29 [2] = assay: Inhibition of cell proliferation of human HT-29 cells at 1 uM after 96 to 120 hrs by CellTiter assay; type: functional
MDA-MB-468 [3] = assay: Inhibition of cell proliferation of human MDA-MB-468 cells at 1 uM after 96 to 120 hrs by CellTiter assay; type: functional
MDA-MB-361 [4] = assay: Inhibition of cell proliferation of human MDA-MB-361 cells at 1 uM after 96 to 120 hrs by CellTiter assay; type: functional
SK-OV-3 [5] = assay: Inhibition of cell proliferation of human SKOV3 cells at 1 uM after 96 to 120 hrs by CellTiter assay; type: functional
CCRF-CEM [6] = assay: Inhibition of cell proliferation of human CCRF-CEM cells at 1 uM by CellTiter assay; type: functional, cell-based; conditions: TDE = time-dependent effect
HT-29 [7] = assay: Inhibition of cell proliferation of human HT-29 cells at 1 uM by CellTiter assay; type: functional, cell-based; conditions: TDE = time-dependent effect
MDA-MB-468 [8] = assay: Inhibition of cell proliferation of human MDA-MB-468 cells at 1 uM by CellTiter assay; type: functional, cell-based; conditions: TDE = time-dependent effect
MDA-MB-361 [9] = assay: Inhibition of cell proliferation of human MDA-MB-361 cells at 1 uM by CellTiter assay; type: functional, cell-based; conditions: TDE = time-dependent effect
SK-OV-3 [10] = assay: Inhibition of cell proliferation of human SKOV3 cells at 1 uM by CellTiter assay; type: functional, cell-based; conditions: TDE = time-dependent effect
CCRF-CEM [11] = assay: Growth inhibition of human CCRF-CEM cells at 1 uM after 96 hrs by CellTiter assay; type: functional, cell-based
HT-29 [12] = assay: Growth inhibition of human HT-29 cells at 1 uM after 96 hrs by CellTiter assay; type: functional, cell-based
MDA-MB-468 [13] = assay: Growth inhibition of human MDA-MB-468 cells at 1 uM after 96 hrs by CellTiter assay; type: functional, cell-based
MDA-MB-361 [14] = assay: Growth inhibition of human MDA-MB-361 cells at 1 uM after 96 hrs by CellTiter assay; type: functional, cell-based
SK-OV-3 [15] = assay: Growth inhibition of human SKOV3 cells at 1 uM after 96 hrs by CellTiter assay; type: functional, cell-based
CCRF-CEM [16] = assay: Inhibition of cell proliferation of human CCRF-CEM cells after 96 hrs by CellTiter assay; type: functional, cell-based
[17] = target: DNA topoisomerase 2-alpha (Homo sapiens) (UniProt P11388); assay: Inhibition of topoisomerase 2-mediated KDNA decatenation at 25 uM after 30 mins by gel electrophoretic analysis
How it was run: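 Eukaryotic Topo II decatenation of kDNA (0.1 μg) in Tris-HCl 50 mM pH 8.0, NaCl 150 mM, MgCl2 10 mM, DTT 0.5 mM, ATP 2 mM with compound at 1–25 μM final, 30 min at 37 °C; stopped with sarkosyl buffer; products resolved on 1% agarose with ethidium bromide.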

Chain of DNA topoisomerase 2-alpha (Homo sapiens) (P11388 whole entry): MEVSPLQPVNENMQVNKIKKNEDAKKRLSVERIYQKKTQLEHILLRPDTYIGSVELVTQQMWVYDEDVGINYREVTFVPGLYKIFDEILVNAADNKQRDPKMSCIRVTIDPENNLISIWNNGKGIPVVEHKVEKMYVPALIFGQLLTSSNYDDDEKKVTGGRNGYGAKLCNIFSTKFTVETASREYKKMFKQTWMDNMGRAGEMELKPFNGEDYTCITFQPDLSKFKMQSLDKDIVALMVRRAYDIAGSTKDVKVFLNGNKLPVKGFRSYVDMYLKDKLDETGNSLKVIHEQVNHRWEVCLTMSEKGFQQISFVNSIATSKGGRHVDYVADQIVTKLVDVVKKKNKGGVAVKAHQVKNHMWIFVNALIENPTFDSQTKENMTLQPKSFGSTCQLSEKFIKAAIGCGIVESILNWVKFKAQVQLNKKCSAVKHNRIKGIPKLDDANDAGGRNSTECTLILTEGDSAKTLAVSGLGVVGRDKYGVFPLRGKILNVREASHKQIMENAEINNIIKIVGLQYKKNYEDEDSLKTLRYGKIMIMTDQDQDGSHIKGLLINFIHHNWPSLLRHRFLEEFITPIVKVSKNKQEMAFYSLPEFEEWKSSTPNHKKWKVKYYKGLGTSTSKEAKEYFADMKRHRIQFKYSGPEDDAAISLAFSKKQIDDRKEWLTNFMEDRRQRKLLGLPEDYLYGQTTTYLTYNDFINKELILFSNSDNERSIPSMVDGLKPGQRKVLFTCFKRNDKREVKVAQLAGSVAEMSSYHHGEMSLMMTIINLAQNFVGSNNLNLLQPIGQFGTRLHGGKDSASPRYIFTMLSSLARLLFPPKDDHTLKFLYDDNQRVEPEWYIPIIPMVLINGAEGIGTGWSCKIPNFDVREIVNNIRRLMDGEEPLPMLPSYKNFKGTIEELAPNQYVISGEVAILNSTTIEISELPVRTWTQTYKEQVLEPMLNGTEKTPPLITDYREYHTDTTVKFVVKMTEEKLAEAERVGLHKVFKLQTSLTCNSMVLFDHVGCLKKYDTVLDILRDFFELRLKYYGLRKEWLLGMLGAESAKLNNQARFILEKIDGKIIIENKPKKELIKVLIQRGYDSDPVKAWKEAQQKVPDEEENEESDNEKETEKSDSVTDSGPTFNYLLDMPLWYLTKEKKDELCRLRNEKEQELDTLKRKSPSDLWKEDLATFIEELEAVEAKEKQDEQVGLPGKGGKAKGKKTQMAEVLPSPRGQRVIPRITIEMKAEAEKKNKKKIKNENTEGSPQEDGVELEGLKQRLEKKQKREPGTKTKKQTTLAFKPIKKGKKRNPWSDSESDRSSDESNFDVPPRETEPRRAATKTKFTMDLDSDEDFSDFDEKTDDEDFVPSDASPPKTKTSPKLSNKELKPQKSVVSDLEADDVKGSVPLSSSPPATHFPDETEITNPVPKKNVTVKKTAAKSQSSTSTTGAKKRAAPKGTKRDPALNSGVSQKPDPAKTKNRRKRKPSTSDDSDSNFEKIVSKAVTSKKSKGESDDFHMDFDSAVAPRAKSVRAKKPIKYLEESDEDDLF

pIC50 (CCRF-CEM [16])	inhibition [17]	Structure (SMILES)	inhibition at 1 µM (CCRF-CEM [1]) [%]	inhibition at 1 µM (HT-29 [2]) [%]	inhibition at 1 µM (MDA-MB-468 [3]) [%]	inhibition at 1 µM (MDA-MB-361 [4]) [%]	inhibition at 1 µM (SK-OV-3 [5]) [%]	inhibition (CCRF-CEM [6])	inhibition (HT-29 [7])	inhibition (MDA-MB-468 [8])	inhibition (MDA-MB-361 [9])	inhibition (SK-OV-3 [10])	growth inhibition (GI) (CCRF-CEM [11])	growth inhibition (GI) (HT-29 [12])	growth inhibition (GI) (MDA-MB-468 [13])	growth inhibition (GI) (MDA-MB-361 [14])	growth inhibition (GI) (SK-OV-3 [15])
7.12		CCCCCCCCCCCCCCOC(=O)CCC(=O)OCC(=O)[C@]1(O)Cc2c(O)c3c(c(O)c2[C@@H](O[C@H]2C[C@H](N)[C@H](O)[C@H](C)O2)C1)C(=O)c1c(OC)cccc1C3=O	69	60	49	66	54	tde	tde	tde	tde	tde	Active	Active	Active	Active	Active
7.12		CCCCCCCCCCCCCCCCNC(=O)CCC(=O)OCC(=O)[C@]1(O)Cc2c(O)c3c(c(O)c2[C@@H](O[C@H]2C[C@H](N)[C@H](O)[C@H](C)O2)C1)C(=O)c1c(OC)cccc1C3=O	69	60	49	66	54	tde	tde	tde	tde	tde	Active	Active	Active	Active	Active
	inactive	CCCCCCCCCCCCCCCC(=O)N[C@H]1C[C@H](O[C@H]2C[C@](O)(C(=O)CO)Cc3c(O)c4c(c(O)c32)C(=O)c2c(OC)cccc2C4=O)O[C@@H](C)[C@H]1O															
7.12		CCCCCCCCCCCCNC(=O)CCC(=O)OCC(=O)[C@]1(O)Cc2c(O)c3c(c(O)c2[C@@H](O[C@H]2C[C@H](N)[C@H](O)[C@H](C)O2)C1)C(=O)c1c(OC)cccc1C3=O	69	60	49	66	54	tde	tde	tde	tde	tde	Active	Active	Active	Active	Active
